Only a selection was taken, and hits are over-represented in it overall.
A1 apoptosis 2: blocks A1, raising caspase activity. caspase activation, % (test concentration not listed). AID 2465. 24,000 tested, under 10 active. MEF A1-2A-BIM cells, caspase-Glo luminescence, 3 h; percent of clofoctol response, DMSO zero; in the data active means caspase activation above about 5.9%; inconclusive means no clear call, values can overlap the other calls; inactive means below about 2.2%
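Material: A1-2A-BIM-expressing MEF cells. Buffer or medium: RPMI-1640 plus 10% FBS. Incubation: cells settled overnight, compound exposure 3 h at 37 °C, 5% CO2. Signal: Caspase-Glo 3/7 luminescence, 1 h at room temperature.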
T cruzi intra: blocks T. cruzi growth inside host cells; 22,000 tested, 4.9% active; AID 651903; activity score (inhibition), % at 5.01 µM; intracellular Trypanosoma cruzi in host cells, plate reader; in the data active means activity score above about 55%; inconclusive means no clear call, values can overlap the other calls;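 further: parasites and compound incubated about four days before reading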
INS-1E ATP HTS: INS-1E beta cell protection from cytokine death | INS-1E cytokine-induced death, ATP luminescence, 48 h; normalised: neutral wells 0, positive control 100 | protection from cytokine-induced ATP loss, % at 10 µM | 20,000 tested, 0.1% active | AID 488910;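 active means mean replicate protection from cytokine-induced ATP loss at least 50% and at least 75% of replicates each reaching 50%; inconclusive means meets only one of the two criteria, mean or replicate share; inactive means fails both the mean and replicate share criteria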
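Test system: INS-1E rat cells | Quantity: 8000 cells per well | Medium: Phenol-red-free RPMI with 5% fetal bovine serum | Reagent: Cytokine cocktail of IFN-γ, TNF-α and IL-1β | Doses: One compound concentration, pin transfer | Timing: 48 h co-treatment, 10 min post-lysis read | Technique: Luminescent ATP assay (CellTiter-Glo)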
Of the large screens only hits and unclear results are named; the others gave an inactive call.

COc1ccc(S(=O)(=O)Nc2ccc3c(c2)C(=O)N([C@H](C)CO)C[C@H](C)[C@H](CN(C)S(=O)(=O)c2ccc(F)cc2)O3)cc1	none
C[C@@H]1CCCCO[C@H](CN(C)Cc2ccc(C(F)(F)F)cc2)[C@H](C)CN([C@H](C)CO)C(=O)c2cc(NC(=O)Nc3cccc4ccccc34)ccc2O1	none (no result: T cruzi intra, INS-1E ATP HTS)
Cc1ccc(S(=O)(=O)Nc2ccc3c(c2)C(=O)N([C@@H](C)CO)C[C@H](C)[C@H](CN(C)C(=O)Nc2ccc(C(F)(F)F)cc2)OCCCC[C@H](C)O3)cc1	none (no result: T cruzi intra, INS-1E ATP HTS)
Cc1ccc(S(=O)(=O)Nc2ccc3c(c2)CC(=O)N([C@@H](C)CO)C[C@@H](C)[C@@H](CN(C)S(=O)(=O)c2ccc(Cl)cc2)O3)cc1	T cruzi intra 62
Cc1noc(C)c1NC(=O)Nc1ccc2c(c1)CC(=O)N([C@@H](C)CO)C[C@@H](C)[C@@H](CN(C)C(=O)Nc1ccc(F)cc1)O2	none
CC(C)NC(=O)Nc1ccc2c(c1)C(=O)N([C@@H](C)CO)C[C@H](C)[C@H](CN(C)C(=O)Nc1ccc(C(F)(F)F)cc1)O2	none
C[C@@H]1CN([C@@H](C)CO)C(=O)c2cc(NC(=O)Nc3ccc(C(F)(F)F)cc3)ccc2O[C@@H]1CN(C)Cc1ccc(-c2ccccc2)cc1	T cruzi intra 64.0 (no result: A1 apoptosis 2)
C[C@@H]1CCCCO[C@@H](CN(C)Cc2ccccc2)[C@H](C)CN([C@@H](C)CO)C(=O)c2cc(NC(=O)c3ccccc3)ccc2O1	none (no result: T cruzi intra, INS-1E ATP HTS)
C[C@H](CO)N1C[C@H](C)[C@H](CN(C)Cc2ccc(C(F)(F)F)cc2)Oc2ccc(NS(=O)(=O)c3ccccc3)cc2CC1=O	none (no result: A1 apoptosis 2)
Cc1ccc(S(=O)(=O)Nc2ccc3c(c2)C(=O)N([C@@H](C)CO)C[C@@H](C)[C@@H](CN(C)C(=O)Nc2ccc(C(F)(F)F)cc2)O3)cc1	T cruzi intra 67.7
C[C@H](CO)N1C[C@H](C)[C@H](CN(C)Cc2ccc(Cl)c(Cl)c2)Oc2ccc(NC(=O)Nc3ccc(C(F)(F)F)cc3)cc2C1=O	T cruzi intra 90.6
C[C@H]1CN([C@@H](C)CO)C(=O)c2cccc(NC(=O)Nc3ccccc3)c2O[C@H]1CN(C)S(=O)(=O)c1ccccc1	none
O=C1C2C=C(I)[C@H](C[C@@H]2OCCCCO)[C@@]12CO2	none (no result: T cruzi intra, INS-1E ATP HTS)
C[C@H](CO)N1C[C@H](C)[C@H](CN(C)S(=O)(=O)c2cn(C)cn2)Oc2ccc(NS(C)(=O)=O)cc2C1=O	none
C[C@@H]1CN([C@H](C)CO)C(=O)Cc2cc(NS(=O)(=O)c3ccc(Cl)cc3)ccc2O[C@@H]1CN(C)S(=O)(=O)c1ccccc1	T cruzi intra 59
C[C@@H]1CN([C@@H](C)CO)C(=O)c2cccc(NS(=O)(=O)c3cccs3)c2O[C@@H]1CN(C)C(=O)Nc1ccc(F)cc1	none (no result: A1 apoptosis 2)
C[C@@H]1CN([C@@H](C)CO)C(=O)c2cc(NC(=O)CCC(F)(F)F)ccc2O[C@H]1CN(C)S(=O)(=O)c1ccccc1	none
C[C@@H]1CN([C@@H](C)CO)C(=O)c2cccc(NC(=O)Nc3ccc(C(F)(F)F)cc3)c2O[C@H]1CN(C)C(=O)NC1CCCCC1	none
C[C@@H]1CCCCO[C@@H](CN(C)S(=O)(=O)c2ccc(Cl)cc2)[C@@H](C)CN([C@@H](C)CO)C(=O)c2cc(NC(=O)CCCN(C)C)ccc2O1	none (no result: T cruzi intra, INS-1E ATP HTS)
Cc1noc(C)c1S(=O)(=O)Nc1ccc2c(c1)C(=O)N([C@H](C)CO)C[C@@H](C)[C@@H](CN(C)Cc1ccc(C(F)(F)F)cc1)O2	none (no result: A1 apoptosis 2)
COc1ccc(S(=O)(=O)N(C)C[C@@H]2Oc3ccc(NC(=O)Nc4ccccc4)cc3C(=O)N([C@@H](C)CO)C[C@H]2C)cc1	none
C[C@H](CO)N1C[C@H](C)[C@@H](CN(C)Cc2ccc3c(c2)OCO3)Oc2c(NC(=O)c3ccncc3)cccc2C1=O	T cruzi intra 76
C[C@H](CO)N1C[C@H](C)[C@H](CN(C)Cc2ccc(Oc3ccccc3)cc2)Oc2c(NC(=O)Nc3ccc(C(F)(F)F)cc3)cccc2C1=O	T cruzi intra 62 (no result: A1 apoptosis 2)
C[C@@H]1CN([C@H](C)CO)C(=O)Cc2cc(NS(=O)(=O)c3ccc(Cl)cc3)ccc2O[C@@H]1CN(C)CC1CC1	none
C[C@H]1CN([C@@H](C)CO)C(=O)c2cccc(NC(=O)Nc3ccc(F)cc3)c2O[C@@H]1CN(C)Cc1ccc(C(F)(F)F)cc1	none
C[C@@H]1CN([C@@H](C)CO)C(=O)c2cc(NS(=O)(=O)c3ccc(F)cc3)ccc2O[C@H]1CN(C)Cc1ccccc1	none
C[C@H](CO)N1C[C@H](C)[C@@H](CN(C)Cc2ccc3c(c2)OCO3)Oc2c(NC(=O)CCCCCC(=O)Nc3ccccc3N)cccc2C1=O	T cruzi intra 72.7
C[C@H]1CN([C@@H](C)CO)C(=O)c2cccc(NC(=O)c3ccncc3)c2O[C@H]1CN(C)C(=O)Nc1ccc(C(F)(F)F)cc1	T cruzi intra 85.8
C[C@H]1CCCCO[C@@H](CN(C)CC2CCCCC2)[C@@H](C)CN([C@@H](C)CO)C(=O)c2cc(NS(=O)(=O)c3ccc(Cl)cc3)ccc2O1	none (no result: T cruzi intra, INS-1E ATP HTS)
COc1ccc(CN(C)C[C@@H]2Oc3c(NC(=O)Nc4ccc(C(F)(F)F)cc4)cccc3C(=O)N([C@H](C)CO)C[C@H]2C)cc1	T cruzi intra 79
C[C@@H]1CN([C@H](C)CO)C(=O)c2cccc(NC(=O)c3ccncc3)c2O[C@H]1CN(C)CC1CC1	T cruzi intra 56
C[C@@H]1CN([C@H](C)CO)C(=O)c2cccc(NC(=O)c3ccncc3)c2O[C@@H]1CN(C)C(=O)Nc1ccccc1	none
C[C@H]1CN([C@@H](C)CO)C(=O)c2cccc(NC(=O)Nc3ccc(C(F)(F)F)cc3)c2O[C@H]1CN(C)S(=O)(=O)c1cccs1	none
C[C@H]1CN([C@@H](C)CO)C(=O)c2cccc(NC(=O)Nc3ccc(C(F)(F)F)cc3)c2O[C@@H]1CN(C)Cc1ccc(C(F)(F)F)cc1	none
C[C@@H]1CCCCO[C@@H](CN(C)Cc2ccccc2)[C@@H](C)CN([C@H](C)CO)C(=O)c2cc(NC(=O)Nc3ccc(F)cc3)ccc2O1	T cruzi intra 62 (no result: A1 apoptosis 2)
C[C@H]1CN([C@@H](C)CO)C(=O)c2cc(NC(=O)Cn3cnnn3)ccc2O[C@H]1CN(C)C(=O)Nc1ccccc1	none (no result: A1 apoptosis 2)
C[C@@H]1CN([C@@H](C)CO)C(=O)c2cc(NC(=O)Nc3ccccc3)ccc2O[C@@H](C)CCCCO[C@H]1CN(C)Cc1ccc(Cl)c(Cl)c1	none (no result: T cruzi intra, INS-1E ATP HTS)
Cc1noc(C)c1S(=O)(=O)Nc1ccc2c(c1)C(=O)N([C@@H](C)CO)C[C@H](C)[C@@H](CN(C)Cc1ccc(C(=O)Nc3ccccc3N)cc1)O2	none
C[C@@H]1CN([C@H](C)CO)C(=O)c2cccc(NC(=O)Nc3ccc(C(F)(F)F)cc3)c2O[C@@H]1CN(C)S(=O)(=O)c1ccc(Cl)cc1	T cruzi intra 63.3

Source: PubChem BioAssay
